PMI act satM6P: increases human PMI activity with near-saturating mannose 6-phosphate | AID 1216 | P34949 | coupled PMI enzyme assay, resazurin fluorescence, 20 min; stronger effect = higher value; 1 = untreated enzyme, 0 = substrate-free blank | activation factor at 20 µM | 0.34% of 190,000 active;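 active = activation factor of 2 or more at 20 µM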
Target sequence (P34949 whole entry, looked up): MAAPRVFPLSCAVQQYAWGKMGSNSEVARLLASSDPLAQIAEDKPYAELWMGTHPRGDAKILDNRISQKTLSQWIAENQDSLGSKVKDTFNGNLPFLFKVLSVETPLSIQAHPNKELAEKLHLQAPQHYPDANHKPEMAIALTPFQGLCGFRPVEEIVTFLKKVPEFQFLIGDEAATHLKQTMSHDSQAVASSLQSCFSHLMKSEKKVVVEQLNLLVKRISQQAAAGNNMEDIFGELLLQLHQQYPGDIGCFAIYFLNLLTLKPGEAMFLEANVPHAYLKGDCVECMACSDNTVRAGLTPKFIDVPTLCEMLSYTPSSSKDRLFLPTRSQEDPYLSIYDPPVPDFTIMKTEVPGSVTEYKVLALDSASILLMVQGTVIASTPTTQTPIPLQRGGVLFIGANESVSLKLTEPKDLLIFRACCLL
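test system = human PMI in coupled enzyme assay | medium = HEPES-buffered pH 7.4 with magnesium and detergent | also added = 1.0 mM mannose-6-phosphate substrate with 0.22 mM NADP+ | compound = 20 µM single dose | times = 20 min incubation at room temperature | measured by = resorufin fluorescence (Ex 544/Em 590 nm) from resazurin via diaphorase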
Diaphorase act: activates diaphorase or chemically reduces, flagging diaphorase assay artifacts | Diaphorase/resazurin coupled assay, resorufin fluorescence, 16 min; stronger effect = higher value; 1 = vehicle wells, 0 = NADH-free wells | activation factor at 20 µM | 0.005% of 190,000 active | AID 1229;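 active = diaphorase activity raised at least twofold by the compound at 20 µM; inactive = activation factor below 2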
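Assay system: bacterial diaphorase enzyme (C. kluyveri) / Input: enzyme 0.07 U/mL final / Medium: 50 mM HEPES pH 7.4 with 4.542 mM MgCl2, 0.005% Tween 20 / Doses: single compound dose of 20 µM, 1% DMSO final / Incubation: 16 min enzyme reaction, ambient temperature / Signal: fluorescence, excitation 544 nm and emission 590 nm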
WT yeast gro inh: growth inhibition of WT yeast, mitochondrial fusion screen; mitochondrial fusion phenotypic screen, WT strain; inhibition, % at 10 µM; 2.1% of 190,000 active; in the data active = inhibition above about 58%; tested in S. cerevisiae
L major viab: inhibitors of Leishmania major promastigote growth. Leishmania major promastigotes, resazurin fluorescence viability. AID 1063. inhibition, % at 10 µM. 9% of 200,000 active; in the data active = inhibition above about 50%;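 note: promastigotes grown with compound for 44 hours at 28 °C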
PMI act: increases human mannose-6-phosphate isomerase activity; AID 1214; purified human PMI, coupled resazurin fluorescence, 20 min; stronger effect = higher value; 1 = vehicle control, 0 substrate-free wells; 0.005% of 190,000 active; P34949; activation factor at 20 µM;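 active = activation factor of 2 or more at 20 µM, relative to plate controls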
* marks the source's active call; other numbers are inactive results; · = no result given. Hits are enriched below; roughly 10% of the tested compounds scored in any of these assays.

SMILES	PMI act satM6P	Diaphorase act	WT yeast gro inh	L major viab	PMI act
C#CC(=O)N(c1ccc(OC)cc1OC)C(C(=O)NC1CCCC1)c1cccs1 (stereo not given)	1	1	-8	94*	1
N#CC1=C(N)C(C#N)(C#N)C(c2cccnc2)C2CC(c3ccccc3)CC=C12 (stereo not given)	0.5	0.7	16	55*	0.8
O=C(COC(=O)c1ccccc1Br)NCCC1=CCCCC1	0.9	0.9	-11	4	0.9
CS(=O)(=O)N(CC(=O)Nc1cccc(Cl)c1Cl)c1ccccc1	0.9	0.8	-1	4	0.9
COc1ccc(/C=C/C(=O)c2ccc3c4c(cccc24)CC3)cc1OC	0.9	0.8	17	60*	0.9
O=C(COc1ccccc1Cl)NCCC1=CCCCC1	1	1	7	-2	0.9
COc1cc([N+](=O)[O-])ccc1NC(=O)CSc1nccn1C	0.9	0.9	-4	9	0.9
COc1cc(CN2CCC(C(=O)N3CCC(C)CC3)CC2)cc(Br)c1O	0.8	0.6	8	82*	0.8
CCC1=NN2C(=N)/C(=C\c3cccn3-c3cccc(Cl)c3)C(=O)N=C2S1	1	0.4	62*	-15	0.9
CN(CCC1CCCCO1)C(=O)CCc1nnc(C2CCCCC2)o1 (stereo not given)	1	0.9	0	13	1
CCC/C(O)=C1\C(=O)CC(C)(C)CC1=Nc1ccccc1O	0.9	0.8	-4	5	0.9
Cc1cc(C)cc(NC(=O)CCN2CC(C)OC(C)C2)c1 (stereo not given)	1	0.9	41	80*	1
CCCCC1(CC(=O)OCC)C(=O)N(c2ccccc2)N(c2ccccc2)C1=O	0.9	0.8	33	22	0.8
Cn1ncc(Cl)c1C(=O)N1CCN(C(=O)c2ccco2)CC1	0.9	1	8	-8	1
CCOC(=O)C1=NN(N=O)C2(CC(=O)N(c3cc(C)cc(C)c3)C2=O)C1 (stereo not given)	2.2*	1	1	5	1.7
CC1CC(C)(C)NC(=S)N1CCCC(=O)NCCc1ccc(Cl)cc1 (stereo not given)	1	0.9	-4	3	1
CCCCSc1nnc(CSc2nc3nc(C)cc(C)n3n2)o1	1	1.1	23	2	1
C=CCC1(NC(C)c2ccccc2)CCCCC1 (stereo not given)	1.1	1	9	57*	1.1
CC1CN(CC(=O)Nc2cccc(C(=O)Nc3cccc(C(F)(F)F)c3)c2)CC(C)O1 (stereo not given)	0.9	0.8	-10	13	0.9
COc1ccc(C(=O)C2CCCN(C(=O)COc3ccc(C(C)=O)cc3)C2)cc1F (stereo not given)	0.6	0.3	-15	7	0.4
O=C(NC1CCCC1)C(c1ccsc1)N(Cc1ccco1)C(=O)Cc1cccs1 (stereo not given)	0.9	0.9	9	62*	1
CCC1=NN2C(=N)/C(=C\c3cccn3-c3ccc(Br)cc3)C(=O)N=C2S1	1.1	0.6	23	-10	1.1
CC(=O)Nc1ccc(NC(=O)Cn2nc([N+](=O)[O-])c(Br)c2C)cc1	1.1	1.2	4	4	1.1
Cc1ccc(CSCC(=O)Nc2c(C)n(C)n(-c3ccccc3)c2=O)cc1	1	0.7	4	61*	1
N=c1n(Cc2ccccc2)c2ccccc2n1CC(O)COc1ccc(Cl)cc1Cl (stereo not given)	·	·	94*	100*	·
SMILES	PMI act satM6P	Diaphorase act	WT yeast gro inh	L major viab	PMI act
O=C(NCC(c1cccnc1)N1CCN(c2ccc(F)cc2)CC1)c1ccc2c(c1)OCO2 (stereo not given)	1.1	0.9	8	95*	1
Brc1ccc(-c2cn3c(n2)CCc2ccc4cccnc4c2-3)cc1	1.3	1.2	11	100*	1.4
COc1ccc(C(=O)C2CCCN(Cc3cn[nH]c3-c3ccccc3)C2)cc1OC (stereo not given)	1	1.1	-14	-2	1.1
Cc1cc(C)c2[nH]c(O)c(N=NC(=S)NCC3CCCO3)c2c1 (stereo not given)	0.9	0.8	-6	14	0.9
CCNC(=O)/C(=C/c1ccc2c(c1)OCO2)NC(=O)c1ccc(Br)cc1	1	1	-6	-7	1
O=C1CC(c2ccccc2)CC(O)=C1C=NCCN1CCNCC1 (stereo not given)	0.9	0.9	6	-1	1
COc1ccccc1N/N=C/c1c(CO)cnc(C)c1O	2.1*	0.9	-5	1	1.6
C[C@@H](C(=O)OCn1nnc2ccccc2c1=O)N1C(=O)C2CCCCC2C1=O (stereo not given in full)	1	0.9	-9	6	1
C=CCOc1ccc(Br)cc1CNCCO	0.9	1	9	9	1
CC1=CC(=C(C#N)C#N)c2ccccc2N1C	0.8	1	-4	99*	1
COc1ccc(N(CC(=O)Nc2cc(C)ccc2C)S(=O)(=O)c2ccccc2[N+](=O)[O-])c(OC)c1	1	0.9	-2	35	0.9
CC(C)C(=O)Nc1ccnc(-c2cccnc2)n1	1	1	8	4	1
Cc1nc2ccc(Cl)cc2c(-c2ccccc2Cl)c1CC(=O)O	1	0.9	5	24	1
O=C(Nc1ccc(C(=O)N2CCCC2)cc1)Nc1ccc(Cl)cc1Cl	0.9	0.9	-6	-10	0.9
COc1ccc(/C=N/Nc2ccc(C(=O)O)cc2)cc1Br	2.5*	1.1	-2	15	1.8
CCN(CC(=O)Nc1ccc(C(C)=O)cc1)CC(=O)Nc1cccc(OC)c1	1	0.8	8	1	0.9
OC(CSc1ccccc1Cl)CN1CCN(c2ccc(F)cc2)CC1 (stereo not given)	0.9	0.8	28	91*	0.9
O=C1COc2ccc(N3C(=O)c4ccccc4C3=O)cc2N1	1	1.1	-1	-3	1.1
Cc1ccc(-c2ccc(CCC(=O)O)n2NC(=O)c2ccc([N+](=O)[O-])cc2)cc1	0.9	0.9	3	-1	0.9
O=C(CCl)Nc1cn(-c2ccccc2)nc1-c1ccc(F)cc1	1.1	0.9	-24	84*	1.1
Cc1cc(C)cc(NC(=S)NCC2CCN(C(C)c3ccccc3)C2)c1 (stereo not given)	1	1.1	9	72*	1
CC(=O)C1=C(C)Nc2ncnn2C1c1ccccc1OCc1ccccc1 (stereo not given)	0.9	0.9	-6	61*	0.9
Brc1ccc(-c2nnc3ccc(Nc4ccccc4)nn23)cc1	1.1	1	-6	-7	0.9
CCOc1ccccc1N(CC(=O)NC(C)(C)C)C(=O)Cn1nnc(-c2ccc(C)o2)n1	0.9	0.8	-9	60*	0.8
O=C(Nc1nnc(C2=COCCO2)o1)c1ccc(S(=O)(=O)N2CCOCC2)cc1	1.2	0.9	5	-4	1.4
COc1ccc(-c2nc(C)ncc2N=Nc2ccccc2)cc1	0.9	1	98*	9	0.8
CC(=O)OCC1OC(Sc2cccc3cccnc23)C(OC(C)=O)C(OC(C)=O)C1OC(C)=O (stereo not given)	1	0.9	6	-4	1
